According to ChEMBL document CHEMBL4732196, “Structural optimization towards promising β-methyl-4-acrylamido quinoline derivatives as PI3K/mTOR dual inhibitors for anti-cancer therapy: The in vitro and in vivo biological evaluation” (Eur J Med Chem, 2021):
The source made the active and inactive calls. The calls are words filed in the database; no cut-off is given here.

Legend:
[1] = target: Phosphatidylinositol 4,5-bisphosphate 3-kinase catalytic subunit alpha isoform (Homo sapiens, UniProt P42336); experiment: Inhibition of recombinant human PI3Kalpha using PIP2 as substrate incubated for 1 hr by kinase-glo luminescent assay
Sequence of Phosphatidylinositol 4,5-bisphosphate 3-kinase catalytic subunit alpha isoform (P42336 whole entry, canonical isoform): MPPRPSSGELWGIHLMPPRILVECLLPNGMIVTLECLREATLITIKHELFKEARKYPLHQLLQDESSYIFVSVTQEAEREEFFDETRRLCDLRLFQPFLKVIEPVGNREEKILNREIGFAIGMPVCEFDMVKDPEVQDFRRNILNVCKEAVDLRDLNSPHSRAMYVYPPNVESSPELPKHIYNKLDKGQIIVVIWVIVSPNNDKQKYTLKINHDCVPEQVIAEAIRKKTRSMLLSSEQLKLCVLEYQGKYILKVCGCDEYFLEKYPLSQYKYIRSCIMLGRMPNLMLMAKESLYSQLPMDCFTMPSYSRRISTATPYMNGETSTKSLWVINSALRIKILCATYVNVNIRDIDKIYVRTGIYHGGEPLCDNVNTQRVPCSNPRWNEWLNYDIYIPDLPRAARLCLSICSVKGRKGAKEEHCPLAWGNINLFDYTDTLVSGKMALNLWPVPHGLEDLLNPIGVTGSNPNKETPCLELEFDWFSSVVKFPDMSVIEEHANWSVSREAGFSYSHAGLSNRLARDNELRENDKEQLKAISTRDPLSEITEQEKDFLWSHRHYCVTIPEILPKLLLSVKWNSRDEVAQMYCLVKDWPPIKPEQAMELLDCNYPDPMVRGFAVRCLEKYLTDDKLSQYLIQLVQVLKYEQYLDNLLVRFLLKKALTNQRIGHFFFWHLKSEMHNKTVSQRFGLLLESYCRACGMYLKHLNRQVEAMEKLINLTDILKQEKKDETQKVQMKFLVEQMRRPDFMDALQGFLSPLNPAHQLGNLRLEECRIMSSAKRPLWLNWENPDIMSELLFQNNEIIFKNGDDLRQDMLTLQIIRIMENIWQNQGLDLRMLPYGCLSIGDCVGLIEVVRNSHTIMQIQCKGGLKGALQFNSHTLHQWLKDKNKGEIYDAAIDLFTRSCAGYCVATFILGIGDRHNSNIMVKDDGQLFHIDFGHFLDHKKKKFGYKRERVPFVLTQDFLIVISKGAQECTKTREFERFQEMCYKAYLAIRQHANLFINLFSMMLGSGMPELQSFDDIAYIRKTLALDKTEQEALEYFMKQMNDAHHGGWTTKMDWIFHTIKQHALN

PC-3 = experiment: Growth inhibition of human PC3 cells after 72 hrs by sulforhodamine B assay; assay type: functional
U-87 MG = experiment: Growth inhibition of human U87MG cells after 72 hrs by sulforhodamine B assay; assay type: functional, U-87MG ATCC
[2] = target: T1, Serine/threonine-protein kinase mTOR (Homo sapiens, UniProt P42345); experiment: Inhibition of recombinant human N-terminal FLAG-tagged mTOR (1362 to end amino acids) using ULight-4E-BP1 as substrate incubated for 1 hr by LANCE Ultra assay
[3] = target: T1, Serine/threonine-protein kinase mTOR; experiment: Inhibition of mTOR in human U87MG cells assessed as suppression of phosphorylation of S6 ribosomal at Ser235/236 residues at 25 nM after 3 hrs by Western blot analysis; assay type: cell-based; conditions: U87
Method in brief: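 U87MG cells were seeded at 1×10^6 per well and held overnight at 37 °C, 5% CO2. They were then exposed to a range of inhibitor concentrations for 3 h at 37 °C. Phospho-Akt (Ser473, Thr308), phospho-S6 (Ser235/236) and phospho-4E-BP1 (Thr37/46) were measured by Western blot with GAPDH as loading control. Bands were quantified as mean ± SD of 3 biological replicates against untreated cells.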

[4] = target: T1, Serine/threonine-protein kinase mTOR; experiment: Inhibition of mTOR in human U87MG cells assessed as suppression of phosphorylation of S6 ribosomal at 25 nM after 3 hrs by Western blot analysis; conditions: U87
U87 [5] = experiment: Inhibition of PI3K in human U87MG cells assessed as suppression of phosphorylation of AKT at Ser473 residue at 25 nM after 3 hrs by Western blot analysis; assay type: cell-based
Method in brief: (§1)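 U87MG cells seeded at 1×10^6 per well, incubated overnight at 37 °C, 5% CO₂, then treated at various concentrations for 3 h at 37 °C. Western blot for phospho-Akt (Ser473, Thr308), phospho-S6 (Ser235/236) and phospho-4E-BP1 (Thr37/46), with GAPDH as internal control. Bands quantified as mean ± SD, n = 3 biological replicates, versus untreated cells.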

U87 [6] = experiment: Inhibition of PI3K in human U87MG cells assessed as suppression of phosphorylation of AKT at Thr308 residue at 25 nM after 3 hrs by Western blot analysis; assay type: cell-based; method in brief: as §1
[7] = MRT(0 to t) in Sprague-Dawley rat at 5 mg/kg, po; assay type: ADME, organism-based; conditions: in vivo
Method in brief: (§2)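 Male Sprague-Dawley rats (n = 3) received a single 5 mg/kg oral gavage dose formulated as a suspension in 0.5% methylcellulose. Plasma concentration-time curves were recorded and mean PK parameters derived.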

[8] = MRT(0 to infinity) in Sprague-Dawley rat at 5 mg/kg, po; assay type: ADME, organism-based; conditions: in vivo; method in brief: as §2

| SMILES | IC50 [1] | GI50 (PC-3) | GI50 (U-87 MG) | IC50 [2] | inhibition [3] | inhibition [4] | MRT last [7] | MRT inf [8] | inhibition (U87 [5]) | inhibition (U87 [6]) |
| --- | --- | --- | --- | --- | --- | --- | --- | --- | --- | --- |
| COc1ncc(-c2ccc3nccc(/C(C)=C/C(=O)N4CCC(O)CC4)c3c2)cc1NS(=O)(=O)c1ccc(F)cc1F | 1.4 nM | 1080 nM | 600 nM | 6.1 nM | – | – | – | – | – | – |
| COc1ncc(-c2ccc3nccc(/C(C)=C\C(=O)N4CCOCC4)c3c2)cc1NS(=O)(=O)c1ccc(F)cc1F | 23 nM | 8020 nM | > 10000 nM | 141 nM | – | – | – | – | – | – |
| COc1ncc(-c2ccc3nccc(/C(C)=C/C(=O)N4CCCC4)c3c2)cc1NS(=O)(=O)c1ccc(F)cc1F | 1.2 nM | 1160 nM | 390 nM | 2.1 nM | – | – | – | – | – | – |
| COc1ncc(-c2ccc3nccc(/C(C)=C/C(=O)N4CCOCC4)c3c2)cc1NS(=O)(=O)c1ccc(F)cc1F | 1.1 nM | 1670 nM | 610 nM | 3.3 nM | – | – | – | – | – | – |
| COc1ncc(-c2ccc3nccc(/C=C/C(=O)N4CCN(C)CC4)c3c2)cc1NS(=O)(=O)c1ccc(F)cc1F | 1.04 nM | 450 nM | 220 nM | 3.2 nM | – | – | 1.89 h | 2.59 h | – | – |

Compounds with a lower GI50 (PC-3), results first:

| IC50 [1] | GI50 (PC-3) | GI50 (U-87 MG) | IC50 [2] | inhibition [3] | inhibition [4] | MRT last [7] | MRT inf [8] | SMILES | inhibition (U87 [5]) | inhibition (U87 [6]) |
| --- | --- | --- | --- | --- | --- | --- | --- | --- | --- | --- |
| 1.5 nM | 290 nM | 380 nM | 1.7 nM | – | – | – | – | COc1ncc(-c2ccc3nccc(/C(C)=C/C(=O)N(C)CCO)c3c2)cc1NS(=O)(=O)c1ccc(F)cc1F | – | – |
| – | 250 nM | 220 nM | – | Active | Active | – | – | COc1ncc(-c2ccc3nccc(-c4ccnnc4)c3c2)cc1NS(=O)(=O)c1ccc(F)cc1F [OMIPALISIB] | Active | Active |
